Thrombin inh – human alpha-thrombin inhibitors, primary screen, counter-screen for coagulation protease inhibitor project, biochemical, 1536-well, fluorogenic AMC substrate | Boc-VPR-AMC fluorogenic substrate cleavage | inhibition, % at 5 µM | 220,000 compounds, 0.26% hits | AID 1046, 2008;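 active = inhibition at or above 40%; inactive = inhibition below 40%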;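 note: 0% = enzyme with no compound and 100% = wells without enzyme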
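System: Human alpha-thrombin protein | Medium: pH 7.5 Tris (50 mM) with NaCl 150 mM, Tween 20 0.05% | Times: Enzyme reaction carried out at room temperature | Detection: AMC fluorescence, 355/460 nm | Evaluation: Percent inhibition scaled between no-compound controls and no-enzyme blanks | Benchmarks: Enzyme without compound as high, wells lacking enzyme as low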
FXIa inh – human FXIa protease inhibitors, primary screen, biochemical, 1536-well; Coagulation factor XI (Homo sapiens), P03951; purified FXIa, Boc-Glu-Ala-Arg-AMC fluorogenic substrate; inhibition, % at 5 µM; 220,000 compounds, 0.14% hits;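 active = inhibition of at least 40%; inactive = inhibition below 40%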;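 note: fluorescence of freed AMC excited at 355 nm; 0% = enzyme without compound and 100% = no enzyme blank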
FXIIa inh 1536 – human FXIIa protease inhibitors, primary screen, biochemical, 1536-well. Coagulation factor XII (Homo sapiens), P00748. purified FXIIa, Boc-QGR-AMC fluorogenic substrate, 2 h. inhibition, % at 5 µM. 220,000 compounds, 0.3% hits. AID 800, 2007; in the data active = inhibition above about 40%;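 note: 0% = enzyme with no compound and 100% = blank without enzyme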
Furin inh – human furin inhibitors, primary screen, biochemical, fluorescence intensity | P09958 | inhibition, % at 20 µM or 30 µM | AID 463115, 2010 | purified furin, fluorogenic substrate cleavage | 220,000 compounds, 0.061% hits; in the data active = inhibition above about 25%
Calpain2 inh – inhibitors of pig calpain II, primary screen, biochemical, fluorogenic peptide substrate, 1536-well; purified calpain II, 30 min; inhibition, % at 16 µM; AID 1236, 2008; 220,000 compounds, 0.37% hits;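 active = inhibition above about 50%, limit read from the data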
KLK5 inh – human KLK5 protease inhibitors, primary screen, biochemical, 1536-well; recombinant hK5, fluorogenic AMC substrate cleavage; inhibition, % at 5 µM; 210,000 compounds, 0.59% hits; AID 873, 2007;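 active = inhibition of 40% or more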;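 note: 0% = enzyme controls without compound and 100% = no-enzyme blanks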
Target sequence (Q9Y337 67-293 limits assumed): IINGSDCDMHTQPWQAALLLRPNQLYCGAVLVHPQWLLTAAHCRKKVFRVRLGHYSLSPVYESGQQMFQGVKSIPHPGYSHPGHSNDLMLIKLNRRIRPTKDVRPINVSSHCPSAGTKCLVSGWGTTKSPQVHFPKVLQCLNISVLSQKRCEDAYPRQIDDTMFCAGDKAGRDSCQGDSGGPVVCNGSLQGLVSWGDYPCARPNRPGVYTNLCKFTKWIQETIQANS
* = called active by the depositor. A selection: hits, their analogues and other compounds. The true share with any hit is near 1.4%.

SMILES	Thrombin inh	FXIa inh	FXIIa inh 1536	Furin inh	Calpain2 inh	KLK5 inh
CCC1=NN(C(=O)Cc2ccc([N+](=O)[O-])cc2)C(O)(C(F)(F)F)C1 (stereo unspecified)	22	28	56*	-4	9	25
O=C(COc1ccccc1)NCC(=O)N/N=C/c1ccco1	-1	4	15	-5	0	-22
COCCSc1nnc(NC(=O)C2CC(=O)N(c3ccc(OC)cc3)C2)s1 (stereo unspecified)	-2	-2	13	-7	-17	2
Cc1ccc(S(=O)(=O)N2CCCCC2)cc1NC(=O)c1ccc2c(c1)OCO2	-12	-2	7	-20	7	-6
COC(=O)c1[nH]c2cc(OC)ccc2c1NC(=O)CCN1CCCCC1	14	45*	28	34*	-13	31
O=C(c1ccncc1)c1nccn1-c1ccccn1	-9	0	15	-22	-32	-17
O=C1CN(C(=O)COc2ccc(F)cc2Cl)c2ccccc2N1	14	-4	12	-4	14	54*
O=S1(=O)CCC(NC(=S)N2CCCCCC2)C1 (stereo unspecified)	-5	23	25	-21	14	-10
CCC(=O)N1CCN(c2ccc(NC(=O)c3cc4ccccc4o3)cc2Cl)CC1	-1	-1	1	-20	9	2
Cc1ccc(NC(=O)NCc2ccc3c(c2)OCO3)cc1	2	6	75*	-7	1	6
Cc1nc2ccccc2c(=O)n1Cc1ccco1	0	-7	7	-30	-15	-3
COc1ccc(-n2c(=O)[nH]c3cc(C(=O)NCCc4ccc(Cl)cc4)ccc3c2=O)cc1OC	4	10	2	-6	3	-21
Cc1cccc(-n2c(CCCN3C(=O)c4ccccc4C3=O)nc3ccccc3c2=O)n1	30	0	-8	-21	-2	152*
COc1ccc(C(=O)Nc2ccc(N3CCN(c4ccc(OC)cc4)CC3)c(C#N)c2)cc1	15	47*	3	-34	-70	27
O=C1OCC2OC(O)C(O)C(O)C2OC(=O)c2cc(O)c(O)c(O)c2-c2c(O)c(O)c3oc(=O)c4c(c(O)c(O)c5oc(=O)c2c3c54)-c2c1cc(O)c(O)c2O (stereo unspecified)	-4	59*	-3	0	39	23
O=C(COc1ccc(S(=O)(=O)Nc2ccccc2)cc1)N1CCOCC1	53*	6	18	-22	15	21
c1ccc(N2CCN(c3nnc(Cc4cccnc4)c4ccccc34)CC2)nc1	5	-1	4	-9	-4	43*
COc1cccc(C2CC(C(F)(F)F)n3ncc(C(=O)NC(C)(C)C)c3N2)c1 (stereo unspecified)	2	0	16	-3	-19	0
COc1cc2nc(NCC3CCCO3)n3nc(-c4cccnc4)nc3c2cc1OC (stereo unspecified)	-9	-6	-2	0	-285	-34
COc1ccc(NC(=O)Nc2ncn(Cc3cccc(C(F)(F)F)c3)n2)cc1OC	-2	-2	19	29*	-29	-8
COC(=O)CCc1c(C)nc(N)[nH]c1=O	-6	-1	11	-9	-25	-10
COc1nc(Nc2ccc3c(c2)OCO3)nc(OC)n1	-2	1	12	-18	8	3
O=C(O)CC(Cc1ccc(Br)cc1)C(=O)O (stereo unspecified)	-3	-13	61*	-17	9	0
CCCOC(=O)Nc1cc(OC)ccc1[N+](=O)[O-]	5	3	8	-6	63*	-1
O=c1[nH]c2ccccc2nc1-c1ccccc1	11	19	18	-2	14	112*
SMILES	Thrombin inh	FXIa inh	FXIIa inh 1536	Furin inh	Calpain2 inh	KLK5 inh
COc1cc(/C=N/n2c(-c3cc(C)[nH]n3)n[nH]c2=S)ccc1O	-4	2	11	-22	-17	4
Cc1ccnc(SCc2cc(=O)c(OC(=O)c3ccco3)co2)n1	0	12	13	-22	-8	-14
CCCNC(=O)Cn1nc(C(F)(F)F)cc1C	-1	-1	12	-27	-26	2
CCOC(=O)CCNC(=O)N1CCCC(CNS(=O)(=O)c2cccs2)C1 (stereo unspecified)	41*	36	35	-10	16	18
COc1cccc(N(C(=O)Cn2nnc3ccccc32)C(C(=O)NCc2ccco2)c2cccnc2)c1 (stereo unspecified)	2	3	8	-14	-7	-15
COc1cccc(CNC(=O)C2CCN(S(=O)(=O)N3CCCCC3)CC2)c1	9	5	20	-8	-9	-1
O=C(Nc1cc(S(=O)(=O)N2CCCC2)ccc1OCC(F)(F)F)c1ccccc1F	1	4	12	-33	-16	-8
COc1ccc(S(=O)(=O)N2CCCC2C(=O)NCc2cccs2)cc1 (stereo unspecified)	18	12	-2	-4	6	48*
CC1(C)C2CCC(C2)C1(C)N=C1OC(CCl)CS1 (stereo unspecified)	14	53*	22	-13	24	52*
COC(=O)c1ccc(N2C(=O)C3CC(C)=C(C)CC3C2=O)cc1 (stereo unspecified)	4	2	14	-16	59*	2
CC1=CC2=NC(=O)/C(=C\c3cccn3CCOc3cc(C)cc(C)c3)C(=N)N2O1	5	5	12	5	88*	1
CCc1ccc(C2CC(c3ccccc3)n3ncnc3N2)cc1 (stereo unspecified)	-4	-15	-9	-11	19	45*
O=C(NC1CCCCC1)C1CCN(c2nnnn2-c2ccccc2)CC1	82*	27	21	-4	10	28
CC1(C)CC(=O)C(C=Nc2ccc(Cl)cn2)=C(O)C1	1	-6	-2	53*	-6	-24
COc1ccc2c(c1)-c1nc(NC(=O)c3cccs3)sc1CC2	4	49*	22	-5	-4	-14
CCN(CC)C(=O)C1CCN(S(=O)(=O)c2cccc3nonc23)CC1	-7	2	8	-21	-9	-8
O=c1c2[nH]c3cccc(Cl)c3c2ncn1CCN1CCCCC1	0	19	43*	-27	-1	-21
O=C(O)C1CCN(c2ccc(Cl)nn2)CC1	55*	-2	9	-36	-32	1
CCCCCC(=O)N(CN1C(=O)CCC1=O)c1ccccc1	0	6	5	32*	11	-11
CC(C)C(=O)NC(=S)Nc1ccc(S(=O)(=O)Nc2ccccc2)cc1	23	3	-1	-18	38	43*
O=C(O)CC(CC(=O)Nc1ccccc1C(=O)O)c1ccccc1 (stereo unspecified)	-7	-3	4	-18	-20	-5
Cc1cc(C(F)(F)F)nc(SCC(=O)Nc2cc(C)on2)n1	23	0	22	-16	14	37

Screens: PubChem, several laboratories
